Experimental data reported in PubChem BioAssay.
Inconclusive results are not listed.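 The calls were made as follows, unless noted: active = viability at or below 27.92% in each of two runs, the all-compound median minus 4 SD; inconclusive = no clear call, values can overlap the other calls; inactive = the rest.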

Legend:
[1] = S. cerevisiae growth inhibition in permissive medium (OD615), pilot counter-assay for S. cerevisiae lifespan shortening project, permissive growth control (AID 705;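 active = growth inhibition above 25% in both replicates, a cutoff set 3 SD above the mean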); conditions: OD615, 24 h, at 10 µM, stronger effect = higher value
Method in brief: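 assay system = Saccharomyces cerevisiae strain carrying genetically modified DeaD replicative-lifespan system | medium = SC raffinose/galactose permissive medium | dosing = 10 µM single dose, 0.25% DMSO | schedule = 24 h compound exposure at 30 °C after 4 h pre-growth | measured by = OD at 615 nm | read-out basis = growth inhibition from lowered OD615 after 24 h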

[2] = S. cerevisiae growth inhibition in restrictive medium, OD615, pilot screen, restrictive growth control, yeast lifespan reduction project (AID 706;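 active = growth inhibition above a set limit, 3 SD over mean compound inhibition, in both replicates, cut at about 43% in these data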;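 also: modified DeaD lifespan yeast strain shifted to restrictive glucose medium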); conditions: OD615, 48 h, at 10 µM, stronger effect = higher value
Method in brief: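 Buffer or medium: CSMM-D glucose medium. Material: genetically modified Saccharomyces cerevisiae, DeaD replicative lifespan assay strain. Times: 48 h compound exposure at 30 °C. Measured by: optical density at 615 nm.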

[3] = doxorubicin toxicity protection in MRP-1 cells – H69AR cells, CellTiter-Glo, duplicate, MRP-1 activator project, pilot screen (AID 807;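 active = viability increase at or above a cutoff of the median across tested compounds plus 3 SD, cut at about 8.5% in these data, passing the limit was not always enough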;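 also: compound pretreatment 18-22 h then 72 h combined with doxorubicin; 0% = doxorubicin alone and 100% = vehicle without doxorubicin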); conditions: H69AR viability with doxorubicin, CellTiter-Glo luminescence; at 10 µM; stronger effect = higher value
[4] = viability of HCT116 without oncogenic beta-catenin – human colon tumor cells, pilot screen (AID 823;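 active = cell viability at or below a set limit in both duplicate runs, the limit being the all-compound median minus 4 SD, cut at about 23% in these data, passing the limit was not always enough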;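 also: 0% = wells killed by 20 µM Hyamine and 100% = untreated DMSO cell wells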); conditions: HCT116 beta-catenin knockout viability, CellTiter-Glo, 60 h; at 10 µM; stronger effect = lower value
[5] = viability of PTEN-null HCT116 cells – cell-based, HCT116 clonal line, CellTiter-Glo, pilot screen (AID 824); conditions: HCT116 PTEN-deleted viability, 60 h, at 10 µM, stronger effect = lower value;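 also: 0% = 20 µM Hyamine control and 100% = vehicle cell control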
[6] = RAM pathway blockade in budding yeast – dse1pr::URA3 reporter, 5-FOA selection, pilot screen (AID 869;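 active = inhibition over a set limit, the all-compound mean plus 3 SD, in both replicate runs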;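 also: 0% = DMSO wells with no growth and 100% = 10 µM 1-NA-PP1 with full growth; RAM network block rescues cells from 5-FOA so hits raise OD615 growth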); conditions: S. cerevisiae dse1pr::URA3 5-FOA growth, OD615, 2 d; at 10 µM; stronger effect = higher value; strain carries analog-sensitive mutant Cbk1 kinase
[7] = RAM signaling pathway blockade in yeast – S. cerevisiae, Pdr1DBD-CYC8 efflux-inhibited sensitized strain, primary screen (AID 1298;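 active = RAM network inhibition above 8.4% in each of two replicates, 3 SD over the compound average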;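 also: 0% = DMSO untreated cells without growth and 100% = 10 µM 1-NA-PP1 full growth; higher means more yeast growth rescued from 5-FOA killing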); conditions: S. cerevisiae cbk1-as DSE1-URA3 strain, 5-FOA growth OD615, 2 d; at 50 µM; stronger effect = higher value

COc1ccc(C/C(O)=C(\C#N)c2nc3ccccc3[nH]2)cc1OC
inactive: growth inhibition [1] -4.85% | growth inhibition [2] 0.74% | viability increase [3] -1.93% | viability [4] 90.7% | viability [5] 87.7% | inhibition [6] 0.175% | RAM network inhibition [7] 3.13%

CC1(C)CC(=O)N(c2ccccc2)C1(C)O (stereo not drawn)
inactive: growth inhibition [1] -8.08% | growth inhibition [2] -4.3% | viability increase [3] 0.17% | viability [4] 93.7% | viability [5] 104% | inhibition [6] 0.395% | RAM network inhibition [7] 1.53%

O=C1CCC(=O)N1c1ccc(CSc2nc3ccccc3[nH]2)cc1
inactive: growth inhibition [1] -4.96% | growth inhibition [2] -2.19% | viability increase [3] 0.79% | viability [4] 104% | viability [5] 92.9% | inhibition [6] 1.06% | RAM network inhibition [7] 2.24%

Cn1c(=O)oc2cc(S(=O)(=O)N3CCCC(C(=O)N4CC=C(c5ccccc5)CC4)C3)ccc21 (stereo not drawn)
inactive: growth inhibition [1] -10.7% | growth inhibition [2] 8.07% | viability increase [3] -1.04% | viability [4] 80.9% | viability [5] 82.1% | inhibition [6] 1.17% | RAM network inhibition [7] 4.97%

Brc1cccc(-c2nc(-c3ccncc3)no2)c1
inactive: growth inhibition [1] -7.69% | growth inhibition [2] 7.9% | viability increase [3] -3.4% | viability [4] 90.4% | viability [5] 80% | inhibition [6] -0.445% | RAM network inhibition [7] 3.3%

C=CCn1cc(C(=O)NCCCOC)c(=O)c2cc(S(=O)(=O)N3CCC(C)CC3)ccc21
inactive: growth inhibition [1] -10.6% | growth inhibition [2] -19.6% | viability increase [3] -3.54% | viability [4] 96.7% | viability [5] 87% | inhibition [6] 1.56% | RAM network inhibition [7] -0.52%

Cc1cc(OCC(=O)Nc2cc(-c3nn4c(C)nnc4s3)ccc2C)ccc1Cl
inactive: growth inhibition [1] 2.82% | growth inhibition [2] 27.5% | viability increase [3] -0.6% | viability [4] 95.6% | viability [5] 82% | inhibition [6] 2.49% | RAM network inhibition [7] 6.32%

CCCCC(=O)Nc1nc2ccc3nc(C)sc3c2s1
inactive: growth inhibition [1] -25.8% | growth inhibition [2] -2.65% | viability increase [3] -0.78% | viability [4] 81.3% | viability [5] 87.2% | inhibition [6] 2.27% | RAM network inhibition [7] 0.32%

c1cn(CCCNc2ncnc3nc[nH]c23)cn1
inactive: growth inhibition [1] -7.59% | growth inhibition [2] -16.1% | viability increase [3] -1.91% | viability [4] 111% | viability [5] 96.2% | inhibition [6] 0.895% | RAM network inhibition [7] 2.98%

COCCN1C=C(C(=O)OC)C(c2cc(Br)c(OC)c(OC)c2)C(C(=O)OC)=C1
inactive: growth inhibition [1] 1.89% | growth inhibition [2] -0.035% | viability increase [3] -2.7% | viability [4] 80.8% | viability [5] 71.9% | inhibition [6] 2.16% | RAM network inhibition [7] 8.73%

O=C(O)[C@H](Cc1ccccc1)N1Cc2ccccc2C1=O
inactive: growth inhibition [1] -4.39% | growth inhibition [2] -15% | viability increase [3] -2.35% | viability [4] 95.3% | viability [5] 97.4% | inhibition [6] 1.4% | RAM network inhibition [7] 1.15%

FC(F)(F)C12CC(c3ccccc3)=NCCN1CCN2 (stereo not drawn)
inactive: growth inhibition [1] -4.15% | growth inhibition [2] 4.43% | viability increase [3] -1.23% | viability [4] 102% | viability [5] 97.9% | inhibition [6] 1.35% | RAM network inhibition [7] -0.53%

CCCc1cc(=O)oc2cc3occ(C)c3cc12
inactive: growth inhibition [1] -10.3% | growth inhibition [2] 2.5% | viability increase [3] -2.52% | viability [4] 93.6% | viability [5] 97.6% | inhibition [6] 1.23% | RAM network inhibition [7] 4.79%

O=C(CN1CCN(Cc2ccccc2F)C1=O)NCCN1CCOCC1
inactive: growth inhibition [1] -2.78% | growth inhibition [2] 5.44% | viability increase [3] -0.58% | viability [4] 109% | viability [5] 99.5% | inhibition [6] 1.27% | RAM network inhibition [7] 1.5%

COc1cccc2c(=O)n(CC(=O)N3CCN(c4ccccc4)CC3)ccc12
inactive: growth inhibition [1] -7.37% | growth inhibition [2] -7.01% | viability increase [3] -0.94% | viability [4] 99.7% | viability [5] 98.1% | inhibition [6] 1.39% | RAM network inhibition [7] 4.22%

CCn1c(=O)c2cc(C(=O)N3CCCC3)sc2c2ccccc21
inactive: growth inhibition [1] -4.95% | growth inhibition [2] 13% | viability increase [3] -1.55% | viability [4] 111% | viability [5] 96.8% | inhibition [6] 1.59% | RAM network inhibition [7] 2.1%

CN(C)CCNc1nc2c(c(=O)[nH]c(=O)n2C)n1CCCc1ccccc1
inactive: growth inhibition [1] -14.9% | growth inhibition [2] 4.34% | viability increase [3] -1.16% | viability [4] 93.1% | viability [5] 93.9% | inhibition [6] 2.04% | RAM network inhibition [7] 0.47%

CCC(=O)N=c1sc2cc(F)cc(F)c2n1C
inactive: growth inhibition [1] -6.05% | growth inhibition [2] -7.75% | viability increase [3] -5.39% | viability [4] 93.4% | viability [5] 87.8% | inhibition [6] 1.4% | RAM network inhibition [7] 3.13%

O=C(NCc1ccccc1)c1cc(S(=O)(=O)N2CCOCC2)ccc1F
inactive: growth inhibition [1] -3.95% | growth inhibition [2] -30.7% | viability increase [3] 0.27% | viability [4] 94.7% | viability [5] 93% | inhibition [6] 3.29% | RAM network inhibition [7] 3.42%

CCn1cc(C(=O)NCCCN2CCC(C)CC2)c2cc(OC)c(OC)cc2c1=O
inactive: growth inhibition [1] -7.74% | growth inhibition [2] 6.7% | viability increase [3] -3.47% | viability [4] 99.3% | viability [5] 92% | inhibition [6] 1.77% | RAM network inhibition [7] 1.99%

CCOC(=O)N1CCC(NC(=O)c2ccc3snnc3c2)CC1
inactive: growth inhibition [1] -6.44% | growth inhibition [2] -4.42% | viability increase [3] -3.44% | viability [4] 98.5% | viability [5] 89.7% | inhibition [6] 0.55% | RAM network inhibition [7] 4.29%

O=C1c2ccccc2-c2nc3ncnn3c(-c3ccccc3Cl)c21
inactive: growth inhibition [1] -6.53% | growth inhibition [2] -0.65% | viability increase [3] -3.38% | viability [4] 83.3% | viability [5] 76.9% | inhibition [6] 0.39% | RAM network inhibition [7] 0.58%

Cc1ccc(C(=O)Nc2nc3ccccc3n2CCN2CCCC2)cc1
inactive: growth inhibition [1] -11.4% | growth inhibition [2] -2% | viability increase [3] -5.99% | viability [4] 37.4% | viability [5] 51.5% | inhibition [6] 0.665% | RAM network inhibition [7] 7.05%

O=C(NCCc1csc(-c2cccnc2)n1)c1ccco1
inactive: growth inhibition [1] 4.59% | growth inhibition [2] 4.47% | viability increase [3] -4.68% | viability [4] 105% | viability [5] 98.6% | inhibition [6] 0.97% | RAM network inhibition [7] 2.36%
